Converted amounts (≈) assume the structure as drawn. The source made the active and inactive calls. The rule behind the calls is not given here.
Key:
Mus musculus [1] = assay: Antiinflammatory activity in ICR mouse assessed as inhibition of carrageenan-induced iNOS protein expression in paw at 10 mg/kg, ip administered 30 mins before carrageenan challenge by Western blotting relative to control; format: functional; settings: route intraperitoneal
Outline: (§1)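 Male ICR mice (18−25 g, n = 6 per group) given drug or saline i.p. 30 min before 50 μL of 1% carrageenan into the right hind paw plantar side. Paw soft tissue was homogenized in CHAPS buffer with protease inhibitors. About 30 μg protein run on 10% SDS-PAGE, immunoblotted for iNOS or COX-2, ECL detection, normalized to β-actin. Indomethacin 10 mg/kg as positive control.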

Mus musculus [2] = assay: Antiinflammatory activity in ICR mouse assessed as inhibition of carrageenan-induced decrease in GPx activity in liver at 10 mg/kg, ip administered 30 mins before carrageenan challenge measured after 5 hrs; format: functional, organism-based; set-up: dose 10 mg/kg
Outline: (§2)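 Liver catalase, SOD and GPx activities determined 5 h after intrapaw carrageenan in ICR mice given drug i.p. 30 min beforehand. Indomethacin 10 mg/kg as positive control.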

Mus musculus [3] = assay: Antiinflammatory activity in ICR mouse assessed as inhibition of carrageenan-induced neutrophil infiltration in paw at 10 mg/kg, ip administered 30 mins before carrageenan challenge; format: functional, organism-based; set-up: dose 10 mg/kg
Mus musculus [4] = assay: Antiinflammatory activity in ICR mouse assessed as inhibition of carrageenan-induced COX2 protein expression in paw at 10 mg/kg, ip administered 30 mins before carrageenan challenge by Western blotting relative to control; format: functional; settings: route intraperitoneal; outline: as §1
Mus musculus [5] = assay: Antiinflammatory activity in ICR mouse assessed as inhibition of carrageenan-induced decrease in SOD activity in liver at 10 mg/kg, ip administered 30 mins before carrageenan challenge measured after 5 hrs; format: functional, organism-based; set-up: dose 10 mg/kg; outline: as §2
Mus musculus [6] = assay: Antiinflammatory activity in ICR mouse assessed as inhibition of carrageenan-induced paw edema at 10 mg/kg, ip administered 30 mins before carrageenan challenge measured after 3 hrs by plethysmometer analysis; format: functional, organism-based; set-up: dose 10 mg/kg
Outline: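 Male ICR mice (n = 6) received saline, indomethacin 10 mg/kg or drug i.p. 30 min before 50 μL of 1% carrageenan in the right hind paw. Paw volume was read by plethysmometer immediately and at 1−5 h. Swelling was expressed as the ratio of right paw volume after carrageenan to volume before.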

Mus musculus [7] = assay: Antiinflammatory activity in ICR mouse assessed as inhibition of carrageenan-induced TNFalpha level in paw serum at 10 mg/kg, ip administered 30 mins before carrageenan challenge measured after 5 hrs by ELISA; format: functional, organism-based; set-up: dose 10 mg/kg
Outline: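 ICR mice (n = 6) dosed i.p. 30 min before intraplantar 1% carrageenan; blood collected at sacrifice and stored at −80 °C. Serum TNF-α quantified by commercial ELISA, reported in pg/mL from the standard-curve regression. Indomethacin 10 mg/kg as reference.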

Mus musculus [8] = assay: Antiinflammatory activity in ICR mouse assessed as inhibition of carrageenan-induced decrease in CAT activity in liver at 10 mg/kg, ip administered 30 mins before carrageenan challenge measured after 5 hrs; format: functional, organism-based; set-up: dose 10 mg/kg; outline: as §2
Mus musculus [9] = assay: Antiinflammatory activity in ICR mouse assessed as inhibition of carrageenan-induced malondialdehyde level in paw serum at 10 mg/kg, ip administered 30 mins before carrageenan challenge measured after 5 hrs by TRARS method; format: functional, organism-based; set-up: dose 10 mg/kg
Outline: (§3)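 Carrageenan (1%, 50 μL intraplantar) given to ICR mice 30 min after i.p. dosing; right hind paws dissected at end and kept at −80 °C. Malondialdehyde measured by thiobarbituric acid reaction under acidic high-temperature conditions, red TBARS complex read at 532 nm.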

Mus musculus [10] = assay: Antiinflammatory activity in ICR mouse assessed as inhibition of carrageenan-induced malondialdehyde level in paw at 10 mg/kg, ip administered 30 mins before carrageenan challenge by TRARS method; format: functional, organism-based; set-up: dose 10 mg/kg; outline: as §3
Mus musculus [11] = assay: Antiinflammatory activity in ICR mouse assessed as inhibition of carrageenan-induced decrease in CAT activity in liver at 5 mg/kg, ip administered 30 mins before carrageenan challenge measured after 5 hrs; format: functional, organism-based; set-up: dose 5 mg/kg; outline: as §2
Mus musculus [12] = assay: Antiinflammatory activity in ICR mouse assessed as inhibition of carrageenan-induced TNFalpha level in paw serum at 5 to 10 mg/kg, ip administered 30 mins before carrageenan challenge measured after 5 hrs by ELISA
HCT-116 = assay: Cytotoxicity against human HCT116 cells; format: functional, cell-based
RAW264.7 [13] = assay: Cytotoxicity against LPS-stimulated mouse RAW264.7 cells assessed as cell viability at 10 ug/ml treated 1 hr before LPS challenge measured after 24 hrs by MTT assay; format: cell-based; settings: raw264.7, 24 h
Outline: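 RAW264.7 cells (2 × 10^5/well) grown 1 day to near confluence, pretreated 1 h with drug (0−10 μg/mL), then co-stimulated with 100 ng/mL LPS for 24 h. After DPBS washes, cells got 0.5 mg/mL MTT for 2 h at 37 °C, then DMSO for 30 min, and absorbance was read at 570 nm.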

Mus musculus [14] = assay: Antiinflammatory activity in ICR mouse assessed as inhibition of carrageenan-induced nitric oxide level in paw serum at 1 to 10 mg/kg, ip administered 30 mins before carrageenan challenge measured after 5 hrs by Griess method; format: functional, organism-based
Outline: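 Mice pretreated i.p. 30 min before intraplantar 1% carrageenan; samples taken 5 h after injection. Homogenates diluted fourfold in water, deproteinized with zinc sulfate to a final 15 mg/mL, centrifuged at 10000g for 5 min. Supernatant mixed 1:1 with Griess reagent, 10 min at room temperature, A540. Nitrite quantified against a sodium nitrite standard curve.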

Mus musculus [15] = assay: Antiinflammatory activity in ICR mouse assessed as inhibition of carrageenan-induced decrease in SOD activity in liver at 5 mg/kg, ip administered 30 mins before carrageenan challenge measured after 5 hrs; format: functional, organism-based; set-up: dose 5 mg/kg; outline: as §2
[16] = Cytotoxicity against human breast cancer cells; format: functional, cell-based; settings: Cancer cell lines
RAW264.7 [17] = assay: Antiinflammatory activity in mouse RAW264.7 cells assessed as inhibition of LPS-induced nitric oxide production treated 1 hr before LPS challenge measured after 24 hrs by Griess method; format: functional, cell-based
Outline: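 RAW264.7 cells preincubated 1 h with drug at 0, 1, 5 or 10 μg/mL, then co-treated with 100 ng/mL LPS at 37 °C for 24 h. Culture medium mixed 1:1 with Griess reagent (1% sulfanilamide, 0.1% naphthyl ethylenediamine, 5% phosphoric acid), 10 min at room temperature, absorbance 540 nm against a nitrite standard curve.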

[18] = Cytotoxicity against human leukemia cells; format: functional, cell-based; settings: Leukemia cell
Mus musculus [19] = assay: Antiinflammatory activity in ICR mouse assessed as inhibition of carrageenan-induced decrease in GPx activity in liver at 5 mg/kg, ip administered 30 mins before carrageenan challenge measured after 5 hrs; format: functional, organism-based; set-up: dose 5 mg/kg; outline: as §2
RAW264.7 [20] = assay: Antiinflammatory activity in mouse RAW264.7 cells assessed as inhibition of LPS-induced iNOS expression at 5 to 10 ug/ml by Western blotting; format: functional, cell-based
Outline: (§4)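 RAW264.7 macrophages in DMEM with 10% FBS were pretreated 1 h with drug (0−10 μg/mL), then co-stimulated with 100 ng/mL LPS for 24 h. Lysates (ice-cold Triton lysis buffer, pH 7.9) were blotted for iNOS or COX-2, with about 30 μg protein per lane and ECL detection. Bands normalized to β-actin, expressed relative to the LPS-only group as 100%.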

RAW264.7 [21] = assay: Antiinflammatory activity in mouse RAW264.7 cells assessed as inhibition of LPS-induced COX2 expression at 5 to 10 ug/ml by Western blotting; format: functional, cell-based; outline: as §4
PBMC = assay: Cytotoxicity against human PBMC; format: cell-based
Mus musculus [22] = assay: Antiinflammatory activity in ICR mouse assessed as inhibition of carrageenan-induced malondialdehyde level in paw serum at 1 mg/kg, ip administered 30 mins before carrageenan challenge measured after 5 hrs by TRARS method; format: functional, organism-based; set-up: dose 1 mg/kg; outline: as §3

COc1ccc2c(c1)c(CC(=O)O)c(C)n2C(=O)c1ccc(Cl)cc1 [INDOMETHACIN]
inhibition in vivo at 10 mg/kg (Mus musculus [1]): 61.5% | inhibition (Mus musculus [2]): Active | inhibition (Mus musculus [3]): Active | inhibition in vivo at 10 mg/kg (Mus musculus [4]): 58.1% | inhibition (Mus musculus [5]): Active | inhibition (Mus musculus [6]): Active | inhibition (Mus musculus [7]): Active | inhibition (Mus musculus [8]): Active | inhibition (Mus musculus [9]): Active

C=C[C@](C)(O)CC[C@@H]1[C@@]2(C)CCCC(C)(C)[C@@H]2CC[C@@]1(C)O [SCLAREOL]
inhibition in vivo at 10 mg/kg (Mus musculus [1]): 69.6% | inhibition (Mus musculus [10]): Active | inhibition (Mus musculus [11]): Active | inhibition (Mus musculus [3]): Active | inhibition (Mus musculus [12]): Active | inhibition in vivo at 10 mg/kg (Mus musculus [4]): 70.3% | IC50 (HCT-116): 10.6 µg/mL (≈ 34.4 µM) | Activity (RAW264.7 [13]): Non-toxic | inhibition (Mus musculus [14]): Active | inhibition (Mus musculus [15]): Active | IC50 [16]: 7 µg/mL (≈ 22.7 µM) | inhibition (RAW264.7 [17]): Dose-dependent effect | inhibition (Mus musculus [6]): Active | IC50 [18]: 6 µg/mL (≈ 19.4 µM) | inhibition (Mus musculus [19]): Active | inhibition (RAW264.7 [20]): Active | inhibition (RAW264.7 [21]): Active | IC50 (PBMC): 10.7 µg/mL (≈ 34.7 µM) | inhibition (Mus musculus [22]): Active
